Screening data: PubChem BioAssay, several laboratories
CXCR6 block – blocks human CXCR6 beta-arrestin recruitment; O00574; CHO-K1 PathHunter CXCR6 beta-arrestin, luminescence; inhibition, % at 20 µM; 360,000 compounds, 0.36% hits; in the data active = inhibition above about 34%, passing the limit was not always enough;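 note: antagonist mode with CXCL16 agonist at 10 nM final; 0% = 10 nM CXCL16 with DMSO and 100% = unstimulated wells without agonist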
CCR6 antagonist – antagonists of human CCR6 receptor | P51684 | CHO-K1 CCR6 PathHunter beta-arrestin, luminescence, CCL20-stimulated | inhibition, % at 20 µM | 340,000 compounds, 0.49% hits | AID 493098;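 active = compounds whose inhibition of the agonist-driven luminescence signal at 20 µM reaches about 50%, limit read from the data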;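 note: cells stimulated with CCL20 at 14 nM final; plate controls were DMSO with CCL20 for no effect and DMSO without agonist for full effect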
APJ ag – agonists of human APJ apelin receptor; AID 2520; P35414; 330,000 compounds, 0.11% hits; CHO-K1 APJ PathHunter beta-arrestin, luminescence; 0% DMSO wells, 100% apelin; activation, % at 20 µM;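 active = activation more than six SD over the plate average, tested at 20 µM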;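 note: 0% = DMSO alone and 100% = apelin-13 at 10 nM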
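Test system: CHO-K1 APJ beta-arrestin complementation cell line | Compound: Single test compound dose, 20 µM final, 1% DMSO | Incubation: Compound 90 min 25 °C, reagent 1 h | Measured by: beta-gal luminescence | Read-out basis: APJ–arrestin association signal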
EBI2 antag – blocks human EBI2 receptor beta-arrestin signaling | EBI2 beta-arrestin recruitment, luminescence, 7a,25-OHC stimulated | P32249 | inhibition, % at 5 µM | 360,000 compounds, 0.81% hits; in the data active = inhibition above about 38%;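 note: enzyme fragment complementation signal reports receptor beta-arrestin coupling in cells; 0% = agonist plus DMSO wells and 100% = wells without agonist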
APJ antagonist – APJ receptor antagonism; P35414; AID 2521; 330,000 compounds, 0.32% hits; CHO-K1 APJ beta-arrestin complementation, luminescence; inhibition, % at 20 µM;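 active = inhibition above about 40% at 20 µM, limit read from the data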;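 note: cells challenged with 10 nM apelin-13 agonist together with compound; plate controls were apelin-13 plus DMSO wells for no effect and DMSO wells lacking apelin-13 for full effect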
HTR2A ag – mouse HTR2A agonism via beta-arrestin recruitment. P35363. CHO-K1 mHTR2A beta-arrestin complementation, luminescence; percent of 30 µM serotonin response. activation, % at 7.6 µM. 360,000 compounds, 0.66% hits;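 active = activation above a run cutoff, the mean activation of all tested compounds plus 3 SD, cut at about 14% in these data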;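 note: 0% = plate median of compound wells and 100% = 30 µM serotonin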
MOR ag counter – counter-screen for mouse HTR2A agonists: human mu opioid receptor agonists. shares compounds with HTR2A ag. U2OS OPRM1 beta-arrestin PathHunter, luminescence; DMSO 0%, DAMGO 9.3 µM 100%. activation, % at 9.3 µM. 2,300 compounds, 5.3% hits. AID 624380;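 active = mean activation above the mean of DMSO-only wells plus 3 SD, cut at about 0.5% in these data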
Target sequence (P35372 whole entry, looked up): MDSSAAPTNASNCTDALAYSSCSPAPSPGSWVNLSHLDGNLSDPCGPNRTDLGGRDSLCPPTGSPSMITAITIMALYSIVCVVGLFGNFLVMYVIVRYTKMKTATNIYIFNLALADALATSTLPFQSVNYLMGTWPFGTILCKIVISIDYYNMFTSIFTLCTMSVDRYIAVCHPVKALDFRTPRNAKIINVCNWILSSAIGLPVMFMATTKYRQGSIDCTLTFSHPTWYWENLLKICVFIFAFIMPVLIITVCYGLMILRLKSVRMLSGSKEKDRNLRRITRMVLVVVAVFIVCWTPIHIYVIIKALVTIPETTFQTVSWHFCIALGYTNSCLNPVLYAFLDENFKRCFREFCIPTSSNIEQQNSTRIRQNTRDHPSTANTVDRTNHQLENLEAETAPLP
m5-HT2A ag conf – mouse HTR2A agonism confirmed. shares compounds with HTR2A ag. CHO-K1 PathHunter beta-arrestin recruitment, luminescence; DMSO 0%, 30 µM serotonin 100%. activation, % at 7.6 µM. 2,300 compounds, 19% hits. AID 624381;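 active = mean activation across triplicates above the hit threshold derived in the original primary screen, cut at about 15% in these data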
* hit, by the source's call; . = not tested or not shown. The list is not random: actives were taken first. Their share in the collection is about 2.1%.

SMILES	CXCR6 block	CCR6 antagonist	APJ ag	EBI2 antag	APJ antagonist	HTR2A ag	MOR ag counter	m5-HT2A ag conf
CCOC(=O)c1nnn(-c2nonc2N)c1CN1CCCC1	-3	-2	-2	1	5	1	.	.
COC(=O)c1ccc2nc(-c3ccc(C)cc3)c(Cc3ccsc3)n2c1	8	.	.	20	.	-4	.	.
Cc1cc(NN)nc(NS(=O)(=O)c2ccc(Cl)cc2)n1	-3	-20	0	-9	-5	16*	0	7
O=C1NN(c2ccc(Cl)cc2)C(=O)/C1=C\c1ccc(-c2cccc(C(=O)O)c2)o1	20	22	.	-9	.	3	.	.
Cc1ccccc1OCCn1ccnc1	-2	0	-1	0	2	-5	.	.
COc1ccccc1N(C)S(=O)(=O)c1ccc(C(=O)Nc2nc(C)c(C(C)=O)s2)cc1	5	22	-5	3	-11	18*	0	-2
CC1CCCCC1NC(=O)COC(=O)c1cccn1C (stereo not given)	2	11	-3	0	-6	15*	0	-5
O=C(c1cc2cc(F)ccc2[nH]1)N1CCc2ccccc2C1	-2	14	-3	15	-4	-14	.	.
OC(c1cc(C(F)(F)F)nc2c(C(F)(F)F)cccc12)C1CCCCN1 (stereo not given)	-13	0	13	-3	-18	31*	1.3*	14
Cc1ccc(OCCC(=O)OCC(=O)Nc2ccccc2)cc1	-12	-6	-4	-4	1	17*	-1	-5
O=C(CNS(=O)(=O)c1ccc(Br)cc1)N1CCN(Cc2ccccc2)CC1	-3	-5	3	-12	-11	15*	0	17*
CCn1c(-c2ccccc2Cl)nn(CC(=O)Nc2cc(Cl)ccc2Cl)c1=S	3	8	-3	13	2	0	.	.
C[C@H](CO)N1C[C@H](C)[C@@H](CN(C)C(=O)Nc2cccc3ccccc23)OCCCC[C@H](C)Oc2ccc(NS(=O)(=O)c3cn(C)cn3)cc2C1=O	3	.	.	-2	.	0	.	.
Cc1ccc(NC(=O)Cn2nnc(C(=O)NCc3cccs3)c2N)cc1	2	-2	-2	-14	8	-1	.	.
COc1ccc(C(=O)Oc2ccc(/C=N/NC(=O)c3ccccc3OC)cc2[N+](=O)[O-])cc1	4	-3	-2	-59	21	4	.	.
O=c1cc(/N=C/c2coc3cc(Br)ccc3c2=O)[nH]c(=S)[nH]1	2	10	2	-1	-15	1	.	.
O=C(C(c1ccccc1)c1ccccc1)N1CCC(c2nc(-c3ccccc3Cl)no2)CC1	2	19	-4	2	-21	9	.	.
COc1ccc(-c2cc(C(=O)N3CCCC3)no2)cc1OC	-3	17	-3	1	-15	22*	-1	1
O=C(N/N=C/c1ccccc1[N+](=O)[O-])c1ccc2c(c1)OCCO2	2	8	-2	7	-24	-1	.	.
CC(=O)OC1C=CCC2C(=O)c3cccc(O)c3C(O)C12 (stereo not given)	-20	3	.	-18	.	17*	0	0
CC(Oc1ccc2ccc(=O)oc2c1)C(=O)NCCCn1ccnc1 (stereo not given)	9	4	0	-10	11	4	.	.
CC(C)OC1=CC(=O)OC(c2cccc(Cl)c2)C1 (stereo not given)	.	.	.	8	.	0	.	.
CCOC(=O)N1CCN(C(c2ccc(F)cc2)c2sc3nc(C)nn3c2O)CC1 (stereo not given)	0	1	-3	-5	10	32*	-1	-3
O=C1C=C(c2ccc(-c3ccccc3)c(F)c2)C[C@@H](c2ccc(Cl)cc2)C1	-9	12	-2	38	0	7	.	.
Cc1ccc(C)c(Cn2nnc3c(=O)[nH]c(C4CCCN(C(=O)c5ccco5)C4)nc32)c1 (stereo not given)	-6	7	-2	-2	24	1	.	.
